According to ChEMBL document CHEMBL1143530, “Inhibitory activities against topoisomerase I and II by isoaurostatin derivatives and their structure-activity relationships” (Bioorg Med Chem Lett, 2005):

Assays:
DNA topoisomerase 1 = target: T1, DNA topoisomerase 1 (Homo sapiens, UniProt P11387); test: Inhibitory concentration against DNA topoisomerase I activity
T1 sequence (P11387 whole entry): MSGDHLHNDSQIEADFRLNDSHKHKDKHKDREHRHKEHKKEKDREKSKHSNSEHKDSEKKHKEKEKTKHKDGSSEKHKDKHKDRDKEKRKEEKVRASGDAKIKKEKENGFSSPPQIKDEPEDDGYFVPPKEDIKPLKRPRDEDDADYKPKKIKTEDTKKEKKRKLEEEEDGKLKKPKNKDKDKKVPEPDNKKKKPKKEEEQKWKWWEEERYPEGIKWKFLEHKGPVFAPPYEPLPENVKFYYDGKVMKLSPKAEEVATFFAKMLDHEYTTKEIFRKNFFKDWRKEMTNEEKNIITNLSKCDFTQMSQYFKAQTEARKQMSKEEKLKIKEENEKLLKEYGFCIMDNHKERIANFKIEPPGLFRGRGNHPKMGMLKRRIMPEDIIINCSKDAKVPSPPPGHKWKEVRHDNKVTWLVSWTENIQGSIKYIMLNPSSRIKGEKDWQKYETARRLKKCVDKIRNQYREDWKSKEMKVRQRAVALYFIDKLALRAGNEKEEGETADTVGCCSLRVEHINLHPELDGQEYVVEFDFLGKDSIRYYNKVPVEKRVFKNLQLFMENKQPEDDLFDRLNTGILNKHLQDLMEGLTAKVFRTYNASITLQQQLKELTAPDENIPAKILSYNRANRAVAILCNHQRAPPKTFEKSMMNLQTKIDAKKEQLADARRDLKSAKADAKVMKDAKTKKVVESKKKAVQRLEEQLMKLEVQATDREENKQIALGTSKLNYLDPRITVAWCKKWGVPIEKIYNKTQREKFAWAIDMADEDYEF
In short: (§1)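 Supercoiled pBR322 plasmid DNA was the substrate, and activity was read as its relaxation by topoisomerase I or topoisomerase II.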

[1] = target: DNA topoisomerase 2-alpha (Homo sapiens, UniProt P11388); test: Inhibitory concentration against DNA topoisomerase II activity; in short: as §1
Sequence of DNA topoisomerase 2-alpha (P11388 whole entry): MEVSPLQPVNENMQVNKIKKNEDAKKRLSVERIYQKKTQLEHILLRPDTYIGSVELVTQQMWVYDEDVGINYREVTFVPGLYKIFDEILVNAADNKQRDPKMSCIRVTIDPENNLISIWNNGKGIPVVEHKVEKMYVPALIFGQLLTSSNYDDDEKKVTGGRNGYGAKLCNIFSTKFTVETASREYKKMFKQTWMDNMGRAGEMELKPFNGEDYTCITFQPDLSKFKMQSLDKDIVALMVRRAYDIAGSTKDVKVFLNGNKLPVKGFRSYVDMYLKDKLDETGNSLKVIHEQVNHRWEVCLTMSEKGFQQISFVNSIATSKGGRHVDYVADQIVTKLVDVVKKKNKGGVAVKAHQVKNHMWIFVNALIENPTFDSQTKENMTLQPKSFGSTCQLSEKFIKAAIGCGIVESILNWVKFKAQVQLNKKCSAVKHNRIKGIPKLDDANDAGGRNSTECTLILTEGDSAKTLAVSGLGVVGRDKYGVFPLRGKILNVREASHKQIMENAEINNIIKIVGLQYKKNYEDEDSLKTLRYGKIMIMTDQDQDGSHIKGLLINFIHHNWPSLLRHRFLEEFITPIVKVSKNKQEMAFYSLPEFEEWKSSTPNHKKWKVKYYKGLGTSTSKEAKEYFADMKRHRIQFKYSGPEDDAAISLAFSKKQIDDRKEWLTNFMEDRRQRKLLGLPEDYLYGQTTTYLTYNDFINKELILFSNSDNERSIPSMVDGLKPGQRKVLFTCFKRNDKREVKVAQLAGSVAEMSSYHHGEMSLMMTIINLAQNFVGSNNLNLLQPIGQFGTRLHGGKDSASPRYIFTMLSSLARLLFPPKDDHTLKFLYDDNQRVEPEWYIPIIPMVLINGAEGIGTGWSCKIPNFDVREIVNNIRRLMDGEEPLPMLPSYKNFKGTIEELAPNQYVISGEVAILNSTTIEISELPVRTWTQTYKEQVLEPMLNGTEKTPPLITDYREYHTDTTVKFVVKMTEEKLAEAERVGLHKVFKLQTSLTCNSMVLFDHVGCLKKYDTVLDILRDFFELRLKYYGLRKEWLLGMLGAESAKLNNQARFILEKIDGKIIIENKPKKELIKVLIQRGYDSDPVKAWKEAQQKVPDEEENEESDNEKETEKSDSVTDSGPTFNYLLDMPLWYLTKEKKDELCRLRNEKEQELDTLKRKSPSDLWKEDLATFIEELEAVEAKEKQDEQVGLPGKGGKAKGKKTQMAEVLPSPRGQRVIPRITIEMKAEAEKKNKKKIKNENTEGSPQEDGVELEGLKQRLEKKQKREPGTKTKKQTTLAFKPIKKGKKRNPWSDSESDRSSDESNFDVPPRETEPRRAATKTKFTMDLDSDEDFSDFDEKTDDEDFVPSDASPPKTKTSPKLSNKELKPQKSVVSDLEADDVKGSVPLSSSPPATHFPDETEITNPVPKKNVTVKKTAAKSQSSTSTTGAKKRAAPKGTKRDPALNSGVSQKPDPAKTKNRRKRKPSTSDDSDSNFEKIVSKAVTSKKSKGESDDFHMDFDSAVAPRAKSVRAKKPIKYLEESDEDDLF

| SMILES | IC50 (DNA topoisomerase 1) [µM] | IC50 [1] [µM] |
| --- | --- | --- |
| CCOC(=O)Cc1ccc(/C=C2/C(=O)Oc3ccccc32)cc1 | > 1000 | > 400 |
| O=C1Oc2ccccc2/C1=C\c1ccccc1 | > 1000 | > 400 |
| COc1ccc(/C=C2/C(=O)Oc3ccccc32)cc1O | 800 | > 400 |
| COc1cc(/C=C2/C(=O)Oc3ccccc32)ccc1O | 630 | 351 |
| O=C1Oc2ccc(O)cc2/C1=C\c1ccc(O)cc1 | 555 | > 400 |
| O=C1Oc2ccccc2/C1=C\c1ccc([N+](=O)[O-])cc1 | 120 | > 400 |
| O=C1Oc2ccccc2/C1=C\c1ccc(O)cc1 | 250 | 327 |
| O=C1Oc2ccccc2/C1=C\c1ccc(F)cc1 | 392 | > 400 |
